Experimental data taken from ChEMBL document CHEMBL4400542, “Epidermal Growth Factor Receptor-Targeted Multifunctional Photosensitizers for Bladder Cancer Imaging and Photodynamic Therapy” (J Med Chem, 2019).
pIC50: −log10 of the molar value. The source made the active and inactive calls. No cut-off for these calls is given here.

Experiments:
[1] = Drug accumulation in mitochondria of human T24 cells at 500 nM formulated with 1% tween 80 solution after 24 hrs by mitotracker red based fluorimetry; type: ADME; settings: t-24, 24 h, 0.5 µM
UMUC3 [2] = experiment: Photo-activated cytotoxicity against human UM-UC-3 cells assessed as reduction in cell viability preincubated for 24 hrs followed by 1 J/cm2 light irradiation and measured after 48 hrs formulated with 1% tween 80 solution by MTT assay; type: functional, cell-based; settings: UMUC3, light or radiation study
How it was run: (§1)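 Cells plated at 10k per well, allowed 24 h to adhere, then PS added in two-fold dilutions from 1 µM top for 24 h. Irradiated at 665 nm, 1.0 J/cm2 at 3.2 mW/cm2. Viability by MTT 48 h after PDT: about 2 h incubation, formazan dissolved in DMSO, absorbance at 570 nm.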

[3] = Drug accumulation in human UM-UC-3 cells at 500 nM formulated with 2% pluronic F-127 solution after 24 hrs by CARY-fluorimetry; type: ADME, cell-based; settings: umuc3, 24 h, 0.5 µM
[4] = Drug accumulation in lysosomes of human UM-UC-3 cells at 500 nM formulated with 1% tween 80 solution after 24 hrs by lysosphere green based fluorimetry; type: ADME, subcellular, Lysosome; settings: umuc3, 24 h, 0.5 µM
[5] = Induction of singlet oxygen generation in deaerated toluene at 670 nm assessed as singlet decay life time by femtosecond transient absorption spectroscopy; type: functional
UMUC3 [6] = experiment: Induction of oxidative stress in human UM-UC-3 cells assessed as increase in ROS production at 1 uM in presence of 1 J/cm2 light irradiation and measured at 20 min post light exposure by DCFDA-fluorescence based assay relative to control; type: functional
How it was run: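 UMUC3 cells at 10k per well; after 24 h, PS added at 1 µM for 24 h (Tween80 formulation). DCFDA 1 µM for 20 min, fluorescence read (ex 492, em 517). Then 665 nm light, 1 J total at 3.2 mW/cm2, and read again. No-DCFDA background subtracted; 0.05% H2O2 control wells.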

[7] = Drug uptake in human UM-UC-3 cells assessed as increase in gray value intensity at 500 nM after 48 hrs in presence of gleevec by Hoechst 33342 staining based fluorescence microscopy; type: ADME, cell-based; settings: umuc3, 24 h, 0.5 µM, in the assay text read “after 24 hrs” for “after 48 hrs”
How it was run: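 Cells plated at 100k per well, grown to 80% confluency, refreshed, then incubated 24 h with PS at 500 nM with or without Gleevec 5 µM. Washed twice with PBS, Hoechst 33342 added, imaged by fluorescence microscopy; grey value normalized to cell number, triplicate groups and images.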

[8] = Induction of singlet oxygen generation in deaerated toluene at 670 nm assessed as rate of singlet decay by femtosecond transient absorption spectroscopy; type: functional
[9] = target: Epidermal growth factor receptor (Homo sapiens) (UniProt P00533); experiment: Inhibition of EGFR autophosphorylation at Ty1068 in human UM-UC-3 cells at 1 uM followed by PDT and measured after 24 hrs by Western blot analysis; type: cell-based
[10] = Drug accumulation in human T24 cells at 500 nM formulated with 2% pluronic F-127 solution after 24 hrs by CARY-fluorimetry; type: ADME, cell-based; settings: t-24, 24 h, 0.5 µM
[11] = Stability at -20 degC for 2 months; type: physicochemical; settings: 1461 h
How it was run: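 Formulated PS stored at -4 °C or -20 °C for two months; checked for precipitation and pH change.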

[12] = Drug accumulation in human T24 cells at 500 nM formulated with 1% tween 80 solution after 24 hrs by CARY-fluorimetry; type: ADME, cell-based; settings: t-24, 24 h, 0.5 µM
[13] = Drug accumulation in human UM-UC-3 cells at 500 nM formulated with 1% tween 80 solution after 24 hrs by CARY-fluorimetry; type: ADME, cell-based; settings: umuc3, 24 h, 0.5 µM
[14] = Drug uptake in human T24 cells assessed as increase in gray value intensity at 1 uM pretreated for 24 hrs followed by compound washout and measured after 4 hrs by Hoechst 33342 staining based fluorescence microscopy; type: ADME, cell-based; settings: t-24, 4 h
How it was run: (§2)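 Cells pre-incubated 24 h with free erlotinib before PS addition. Legend describes PS at 1 uM or erlotinib at 3 uM for 4 h, then three warm PBS washes. Imaged by fluorescence microscopy; grey value per field normalized to cell count, triplicate wells, each imaged in triplicate.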

[15] = Stability at -4 degC for 2 months; type: physicochemical; settings: 1461 h
How it was run: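 Photosensitizer formulations in Tween80 or Pluronic F-127 were stored at -4 °C, alongside a -20 °C set, for two months. Stability was judged by visible precipitation and change in pH.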

[16] = Drug accumulation in lysosomes of human UM-UC-3 cells at 500 nM formulated with 2% pluronic F-127 solution after 24 hrs by lysosphere green based fluorimetry; type: ADME, subcellular, Lysosome; settings: umuc3, 24 h, 0.5 µM
UMUC3 [17] = experiment: Photo-activated cytotoxicity against human UM-UC-3 cells assessed as reduction in cell viability preincubated for 24 hrs followed by 1 J/cm2 light irradiation and measured after 48 hrs formulated with 2% pluronic F-127 solution by MTT assay; type: functional, cell-based; settings: UMUC3, light or radiation study; how it was run: as §1
[18] = Drug accumulation in mitochondria of human T24 cells at 500 nM formulated with 2% pluronic F-127 solution after 24 hrs by mitotracker red based fluorimetry; type: ADME; settings: t-24, 24 h, 0.5 µM
[19] = target: Epidermal growth factor receptor (Homo sapiens) (UniProt P00533); experiment: Inhibition of EGFR autophosphorylation at Ty1068 in human UM-UC-3 cells at 100 nM followed by PDT and measured after 24 hrs by Western blot analysis; type: cell-based
UMUC3 [20] = experiment: Induction of apoptosis in human UM-UC-3 cells assessed as increase in apoptotic cells at 1 uM in absence of light by Annexin V/propidium iodide-staining based flow cytometry; type: cell-based; settings: umuc3, 1 µM
[21] = Drug uptake in human UM-UC-3 cells assessed as increase in gray value intensity at 1 uM pretreated for 24 hrs followed by compound washout and measured after 4 hrs by Hoechst 33342 staining based fluorescence microscopy; type: ADME, cell-based; settings: umuc3, 4 h; how it was run: as §2
T-24 [22] = experiment: Photo-activated cytotoxicity against human T24 cells assessed as reduction in cell viability preincubated for 24 hrs followed by 1 J/cm2 light irradiation and measured after 48 hrs formulated with 2% pluronic F-127 solution by MTT assay; type: functional, cell-based; settings: T-24, light or radiation study; how it was run: as §1
T-24 [23] = experiment: Induction of apoptosis in human T24 cells assessed as increase in apoptotic cells at 1 uM in absence of light by Annexin V/propidium iodide-staining based flow cytometry; type: cell-based; settings: t-24, 1 µM
[24] = Drug accumulation in lysosomes of human T24 cells at 500 nM formulated with 2% pluronic F-127 solution after 24 hrs by lysosphere green based fluorimetry; type: ADME, subcellular, Lysosome; settings: t-24, 24 h, 0.5 µM
[25] = Drug accumulation in lysosomes of human T24 cells at 500 nM formulated with 1% tween 80 solution after 24 hrs by lysosphere green based fluorimetry; type: ADME, subcellular, Lysosome; settings: t-24, 24 h, 0.5 µM
[26] = Drug accumulation in mitochondria of human UM-UC-3 cells at 500 nM formulated with 2% pluronic F-127 solution after 24 hrs by mitotracker red based fluorimetry; type: ADME; settings: umuc3, 24 h, 0.5 µM
[27] = Drug accumulation in mitochondria of human UM-UC-3 cells at 500 nM formulated with 1% tween 80 solution after 24 hrs by mitotracker red based fluorimetry; type: ADME; settings: umuc3, 24 h, 0.5 µM
[28] = target: Epidermal growth factor receptor (Homo sapiens) (UniProt P00533); experiment: Inhibition of EGFR autophosphorylation at Ty1068 in human T24 cells at 1 uM followed by PDT and measured after 24 hrs by Western blot analysis; type: cell-based
T-24 [29] = experiment: Photo-activated cytotoxicity against human T24 cells assessed as reduction in cell viability preincubated for 24 hrs followed by 1 J/cm2 light irradiation and measured after 48 hrs formulated with 1% tween 80 solution by MTT assay; type: functional, cell-based; settings: T-24, light or radiation study; how it was run: as §1

Chain of Epidermal growth factor receptor (Homo sapiens) (P00533 whole entry): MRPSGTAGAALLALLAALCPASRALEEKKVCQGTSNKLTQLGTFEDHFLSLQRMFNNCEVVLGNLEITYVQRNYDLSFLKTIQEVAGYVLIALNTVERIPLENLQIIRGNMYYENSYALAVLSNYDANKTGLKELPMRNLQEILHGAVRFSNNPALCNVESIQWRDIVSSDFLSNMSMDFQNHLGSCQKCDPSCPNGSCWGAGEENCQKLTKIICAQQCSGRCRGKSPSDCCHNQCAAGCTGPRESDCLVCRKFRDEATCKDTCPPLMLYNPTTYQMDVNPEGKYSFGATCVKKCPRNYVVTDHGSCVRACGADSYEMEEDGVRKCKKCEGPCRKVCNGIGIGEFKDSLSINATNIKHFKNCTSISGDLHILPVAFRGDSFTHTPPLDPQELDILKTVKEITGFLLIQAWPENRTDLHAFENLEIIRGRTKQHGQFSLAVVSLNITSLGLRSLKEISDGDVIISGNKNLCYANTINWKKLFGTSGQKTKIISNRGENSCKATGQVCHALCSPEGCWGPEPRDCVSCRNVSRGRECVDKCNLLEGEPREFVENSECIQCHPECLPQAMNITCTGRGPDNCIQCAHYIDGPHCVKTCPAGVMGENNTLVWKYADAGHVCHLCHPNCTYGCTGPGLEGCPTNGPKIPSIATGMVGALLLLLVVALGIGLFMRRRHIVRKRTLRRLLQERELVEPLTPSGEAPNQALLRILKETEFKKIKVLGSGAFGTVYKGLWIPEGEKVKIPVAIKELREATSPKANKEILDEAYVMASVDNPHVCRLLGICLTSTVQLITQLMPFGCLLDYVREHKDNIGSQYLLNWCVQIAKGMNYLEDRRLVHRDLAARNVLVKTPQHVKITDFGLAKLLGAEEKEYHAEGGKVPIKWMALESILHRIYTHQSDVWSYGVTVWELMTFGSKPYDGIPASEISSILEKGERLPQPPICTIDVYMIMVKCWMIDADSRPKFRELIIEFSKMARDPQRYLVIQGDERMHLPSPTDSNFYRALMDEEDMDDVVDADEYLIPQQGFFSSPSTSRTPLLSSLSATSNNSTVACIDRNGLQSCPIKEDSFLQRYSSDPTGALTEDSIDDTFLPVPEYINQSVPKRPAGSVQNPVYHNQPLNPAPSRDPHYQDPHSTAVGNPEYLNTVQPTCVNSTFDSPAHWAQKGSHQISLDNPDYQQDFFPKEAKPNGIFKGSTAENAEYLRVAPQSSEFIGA

Drug uptake [1] | Drug uptake [3] | Drug uptake [4] | Drug uptake [7] | inhibition [9] | Drug uptake [10] | Stability [11] | Drug uptake [12] | Drug uptake [13] | Drug uptake [14] | Stability [15] | Drug uptake [16] | Drug uptake [18] | inhibition [19] | SMILES | pIC50 (UMUC3 [2]) | Time [5] | fold change (FC) (UMUC3 [6]) | K [8] | pIC50 (UMUC3 [17]) | Activity (UMUC3 [20]) | other results
Active | Active | Active | Not Active | Active | Active | Stable | Active | Active | Active | Stable | Active | Active | Active | CCC1=C(C)c2cc3[nH]c(cc4nc(c5c6[nH]c(cc1n2)c(C)c6C(=O)C5)[C@@H](CCC(=O)NCc1cccc(I)c1)[C@@H]4C)c(C)c3C(C)OCc1cccc(C#Cc2cccc(Nc3ncnc4cc(OCCOC)c(OCCOC)cc34)c2)c1 (stereo partly drawn) | 6.22 | 83 pS | 0.9 | 1.2 ×10¹⁰ /s | 6.49 | Non-Toxic | Drug uptake [21]: Not Active; pIC50 (T-24 [22]): 5.90; Activity (T-24 [23]): Non-Toxic; Drug uptake [24]: Active; Drug uptake [25]: Active; Drug uptake [26]: Active; Drug uptake [27]: Active; inhibition [28]: Active; pIC50 (T-24 [29]): 5.99
Active | Active | Active | Active | inactive | Active | Stable | Active | Active | Active | Stable | Active | Active | Active | CCC1=C(C)c2cc3[nH]c(cc4nc(c5c6[nH]c(cc1n2)c(C)c6C(=O)C5)[C@@H](CCC(=O)OC)[C@@H]4C)c(C)c3C(C)OCc1cccc(I)c1 (stereo partly drawn) | 7.02 | 1 nanoseconds | 2.5 | 1 ×10⁹ /s | 6.70 | Non-Toxic | Drug uptake [21]: Active; pIC50 (T-24 [22]): 6.75; Activity (T-24 [23]): Non-Toxic; Drug uptake [24]: Active; Drug uptake [25]: Active; Drug uptake [26]: Active; Drug uptake [27]: Active; inhibition [28]: inactive; pIC50 (T-24 [29]): 7.13
